Legend:
[1] = Cytotoxicity against human KB-3-1 cells after 72 hrs by MTT assay; assay type: functional, cell-based; settings: KB 3-1, 72 h
In short: (§1)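 Grown in DMEM with 10% FBS. MTT assay: 4000 cells/well, 24 h settling, serial dilutions of drug, 72 h at 37 °C in 5% CO2. MTT in IMDM 4 h, then acidified ethanol 15 min, A570 with 690 nm background. Three experiments in triplicate. KB-V1-R comes from KB-V1 grown long-term drug-free.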

[2] = Cytotoxicity against vinblastine-selected human KBV1 cells after 72 hrs by MTT assay; assay type: functional, cell-based; settings: KB-V1, 72 h
In short: as §1, with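 “background. IC50 is the concentration reducing absorbance to 50% of untreated control.” for “background.”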

[3] = Selectivity ratio of IC50 for human KB-3-1 cells to IC50 for human KBV1 cells selected at 1 ug/mL vinblastine; assay type: functional
In short: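 Selectivity ratio: IC50 in the parental or empty-vector cells divided by IC50 in the P-gp-expressing cells (KB-V1, or ABCB1-transfected LLC-PK1). MTT assay: 4000 cells/well established for 24 h, then 72 h exposure to serially diluted drug at 37 °C, 5% CO2. MTT for 4 h, acidified ethanol lysis, A570 corrected at A690. IC50 is the concentration giving 50% of untreated absorbance, from at least three experiments.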

SMILES	IC50 [1]	IC50 [2]	Ratio IC50 [3]
O=C1Nc2ccccc2/C1=N/NC(=S)Nc1ccc2c(c1)CCC2	5.8 µM	2.85 µM	2
O=C1Nc2ccccc2/C1=N/NC(=S)NCc1ccccc1	11.7 µM	7.63 µM	1.5
O=C1Nc2ccccc2/C1=N/NC(=S)NC1CCCCC1	9.14 µM	4.38 µM	2.1
CCCC1CCC(c2ccc(NC(=S)N/N=C3\C(=O)Nc4ccccc43)cc2)CC1 (stereo not drawn)	17.5 µM	11 µM	1.6
CC(C)c1ccc(NC(=S)N/N=C2\C(=O)Nc3ccccc32)cc1	9.11 µM	1.09 µM	8.4
O=C1Nc2ccccc2/C1=N/NC(=S)Nc1ccc(O)cc1	35.8 µM	21.6 µM	1.7
O=C1Nc2ccccc2/C1=N/NC(=S)NC12CC3CC(CC(C3)C1)C2	3.16 µM	1.02 µM	3.1
O=C1Nc2ccccc2/C1=N/NC(=S)Nc1cccc2ccccc12	5.12 µM	2.21 µM	2.3
Cc1ccc(NC(=S)N/N=C2\C(=O)Nc3ccccc32)cc1C	4.37 µM	2.2 µM	2
O=C1Nc2ccccc2/C1=N/NC(=S)Nc1ccc(C(=O)O)cc1	> 50 µM	> 50 µM	–
Cc1ccc(NC(=S)N/N=C2\C(=O)Nc3ccccc32)cc1	24 µM	2.6 µM	9.2
O=C1Nc2ccccc2/C1=N/NC(=S)Nc1cccnc1	> 50 µM	> 50 µM	–
O=C1Nc2ccccc2/C1=N/NC(=S)Nc1c(F)cc(F)cc1F	38.4 µM	7.28 µM	5.3
CNC(=S)N/N=C1\C(=O)Nc2ccccc21	35.3 µM	19.4 µM	1.8
CCc1ccc(NC(=S)N/N=C2\C(=O)Nc3ccccc32)cc1	4.05 µM	1.34 µM	3

— ChEMBL document CHEMBL1914305, “Synthesis and structure-activity evaluation of isatin-β-thiosemicarbazones with improved selective activity toward multidrug-resistant cells expressing P-glycoprotein” (J Med Chem, 2011)
